Results pooled from the literature.
LRRK2: Leucine-rich repeat serine/threonine-protein kinase 2 (LRRK2, Homo sapiens, UniProt Q5S007)
LRRK2 G2019S: Leucine-rich repeat serine/threonine-protein kinase 2 (LRRK2, Homo sapiens, UniProt Q5S007, G2019S)

target | assay | setting | measurement | result | SMILES
LRRK2 | binding | 1 µM | remaining binding | 74% | CN1CCN(C(=O)c2ccc(NC(=O)Nc3ccc(N(C)c4ccnc(Nc5ccc(CS(C)(=O)=O)cc5)n4)cc3)cc2)CC1
LRRK2 G2019S | enzyme activity, inhibitor | 1 µM | inhibition | 23% | C=CC(=O)N1CCC[C@@H](n2nc(-c3ccc(Oc4ccccc4)cc3)c3c(N)ncnc32)C1
LRRK2 | binding | 1 µM | remaining binding | 100% | Cc1ccc(NC(=O)c2ccnc(C(F)(F)F)c2)cc1-c1cc(OCCO)nc(N2CCOCC2)c1
LRRK2 G2019S | enzyme activity, inhibitor | 1 µM | inhibition | 0% | C=CC(=O)N1CCC([C@@H]2CCNc3c(C(N)=O)c(-c4ccc(Oc5ccccc5)cc4)nn32)CC1
LRRK2 G2019S | binding, competition with immobilised ligand | 1 µM | remaining binding | 39% | C[C@]1(O)CCCN(c2nc(Nc3ccc(S(=O)(=O)N[C@H]4CC[C@H](CN5CCN(c6ccc(C7CCC(=O)NC7=O)cc6F)CC5)CC4)cc3F)ncc2C(F)(F)F)C1 (stereo partly drawn)
LRRK2 | cell-free assay | 1 µM | remaining signal | 28% | C[C@H]1CC[C@H](n2c3cnccc3c3cnc(Nc4ccc5c(n4)CCN(C(=O)CO)C5)nc32)CC1
LRRK2 | binding | 0.1 µM | remaining binding | 100% | C1=C/COCc2cc(ccc2OCCN2CCCC2)Nc2nccc(n2)-c2cccc(c2)COC/1
LRRK2 | enzyme activity, inhibitor | 1 µM | activity vs control | 120% | CC(C)S(=O)(=O)c1ccc2nccc(Nc3ccc4sc(C5CCCC5)nc4c3)c2c1
LRRK2 | binding, competition with immobilised ligand | 1 µM | remaining binding | 12% | CNS(=O)(=O)c1ccc(Nc2ncc(C(F)(F)F)c(N3CCC[C@](C)(O)C3)n2)c(C)c1
LRRK2 G2019S | binding, competition with immobilised ligand | 0.5 µM | remaining binding | 100% | CCCCC(=O)Nc1ccc(-c2ccc3ncn(CCC)c(=O)c3c2)cn1
LRRK2 | binding | 1 µM | remaining binding | 2.8% | COc1ccc2[nH]c3c4[nH]c5ccc(OC)cc5c4c4c(c3c2c1)C(=O)NC4=O
LRRK2 G2019S | binding, competition with immobilised ligand | 1 µM | remaining binding | 4% | Cc1cc(S(=O)(=O)N[C@H]2CC[C@H](CN3CCN(c4ccc(C5CCC(=O)NC5=O)cc4F)CC3)CC2)ccc1Nc1ncc(C(F)(F)F)c(N2CCC[C@](C)(O)C2)n1 (stereo partly drawn)
